The values below come from ChEMBL document CHEMBL1944541, “Novel inhibitors of nitric oxide synthase with antioxidant properties” (Eur J Med Chem, 2012).

The structures appear in SMILES notation.

One series has as its system CYP450. Nature of the series: Inhibition of rat spleen microsomal CYP450 assessed as reduction of NADPH dependent cytochrome c at 500 uM. In kind it is ADME. As to conditions: spleen microsomes, probe cytochrome c. In outline:
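Rat spleen microsomal P450 activity measured as NADPH-dependent cytochrome c reduction. Incubation 15 min at 25 °C with or without compound, range 5–500.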

In series [1] the test system is Radical scavenging activity. Nature of the series: Antioxidant activity assessed as DPPH free radical scavenging activity at 100 uM after 10 mins relative to control. In kind it is functional. In a few lines: (§1)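 Compounds in ethanol with DPPH radical, tested at 50, 100 and 500, held 10 min at room temperature. Absorbance read at 517 nm and reported as percent decrease against control. IC50 was calculated for selected compounds. Trolox served as reference. Standard deviation was ≤10% (n ≥ 3).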
A general note: DPPH is a stable violet radical that fades when it is reduced.

Series [2] deals with Plasma. Description: Antioxidant activity in human plasma assessed as inhibition of Fe2+-induced lipid hydroperoxidation after 2 hrs by FOX assay. In kind it is functional, cell-free.
Series [3] in a line: Antioxidant activity assessed as NADH oxidation-induced superoxide radical scavenging activity at 25 uM after 20 mins relative to control. In kind it is functional. In a few lines: (§2)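 Superoxide generated without a Fenton-type reaction from NADH, EDTA/MnCl2 and β-mercaptoethanol in triethanolamine-diethanolamine buffer, pH 7.4 (1 mL). Compounds tested at 25, 50 and 100. […] IC50 was calculated. SOD (40 mU/ml) served as reference. SD ≤10% (n ≥ 3).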

Series [4] concerns Plasma. Description: Antioxidant activity in human plasma assessed as inhibition of Fe2+-induced lipid hydroperoxidation at 50 uM after 2 hrs by FOX assay relative to control. The class given is functional, cell-free. In outline: (§3)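 Plasma from a healthy donor: heparinized venous blood taken after an overnight fast, spun at 800 g for 20 min. Plasma was diluted 1:1 with oxygenated PBS and incubated 2 h at 37 °C with or without compound (10, 50, 100). Lipid hydroperoxides were measured by FOX assay (Fe2+→Fe3+ with xylenol orange, 560 nm), calibrated against H2O2. Results given as percent inhibition against untreated plasma.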

A short description of series [5]: Antioxidant activity assessed as NADH oxidation-induced superoxide radical scavenging activity at 50 uM after 20 mins relative to control. In kind it is functional. In outline: as §2
Series [6] has as its system Radical scavenging activity. Description: Antioxidant activity assessed as DPPH free radical scavenging activity at 50 uM after 10 mins relative to control. The class given is functional. In a few lines: as §1
Series [7] deals with Radical scavenging activity. Description: Antioxidant activity assessed as DPPH free radical scavenging activity at 500 uM after 10 mins relative to control. In kind it is functional. In outline: as §1
A further series deals with T1, Nitric oxide synthase 3 (Mus musculus, UniProt P70313).
T1 sequence (P70313 whole entry): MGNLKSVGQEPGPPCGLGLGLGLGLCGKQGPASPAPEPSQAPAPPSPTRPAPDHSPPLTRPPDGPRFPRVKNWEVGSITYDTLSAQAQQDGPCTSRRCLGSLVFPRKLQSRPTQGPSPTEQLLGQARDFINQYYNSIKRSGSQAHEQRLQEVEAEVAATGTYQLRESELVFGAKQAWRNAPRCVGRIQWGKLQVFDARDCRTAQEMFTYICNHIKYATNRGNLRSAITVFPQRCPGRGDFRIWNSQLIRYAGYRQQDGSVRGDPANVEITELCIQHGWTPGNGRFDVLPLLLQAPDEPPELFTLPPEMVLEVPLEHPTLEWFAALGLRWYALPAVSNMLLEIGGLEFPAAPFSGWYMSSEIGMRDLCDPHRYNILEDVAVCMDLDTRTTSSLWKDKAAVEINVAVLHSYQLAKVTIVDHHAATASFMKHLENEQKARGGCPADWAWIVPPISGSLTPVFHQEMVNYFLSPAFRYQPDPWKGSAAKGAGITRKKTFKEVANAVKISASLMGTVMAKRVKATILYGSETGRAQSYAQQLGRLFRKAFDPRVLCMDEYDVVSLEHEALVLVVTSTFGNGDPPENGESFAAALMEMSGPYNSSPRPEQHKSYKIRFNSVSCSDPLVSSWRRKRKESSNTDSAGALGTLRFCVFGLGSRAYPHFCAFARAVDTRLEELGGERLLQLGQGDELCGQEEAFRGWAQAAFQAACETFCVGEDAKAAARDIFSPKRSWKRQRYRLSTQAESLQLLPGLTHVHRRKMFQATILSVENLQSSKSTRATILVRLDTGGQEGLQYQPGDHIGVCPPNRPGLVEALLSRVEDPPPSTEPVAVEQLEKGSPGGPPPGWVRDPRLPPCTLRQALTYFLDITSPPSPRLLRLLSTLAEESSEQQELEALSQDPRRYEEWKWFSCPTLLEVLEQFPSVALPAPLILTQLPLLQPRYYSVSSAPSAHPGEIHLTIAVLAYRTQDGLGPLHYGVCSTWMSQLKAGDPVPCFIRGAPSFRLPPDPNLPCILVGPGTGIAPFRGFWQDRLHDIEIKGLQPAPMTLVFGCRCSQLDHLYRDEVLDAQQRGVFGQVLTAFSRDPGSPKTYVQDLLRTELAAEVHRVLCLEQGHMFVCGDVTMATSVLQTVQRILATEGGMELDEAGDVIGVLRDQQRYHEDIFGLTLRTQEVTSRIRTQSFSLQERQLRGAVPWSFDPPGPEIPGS
Description: Inhibition of C57BL/6 mouse eNOS assessed as conversion of oxyhemoglobin to methemoglobin by UV spectrophotometer analysis. In outline:
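eNOS from H5V mouse endothelial cells (passage 5, DMEM with 10% FCS, 37 °C, 5% CO2). Cells were sonicated in Tris-HCl pH 7.4 with EDTA, DTT and protease inhibitors, and the 20,000 g supernatant was used. Activity was followed as oxyhemoglobin→methemoglobin conversion in Hepes pH 7.4 with L-arginine, NADPH, FAD, BH4, Ca2+ and calmodulin. Compounds tested at 500, 100 and 50. Results reported as Ki or percent inhibition.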

A short description of series [8]: Antioxidant activity assessed as NADH oxidation-induced superoxide radical scavenging activity after 20 mins. In kind it is functional. In outline:
as §2

The next series deals with Nitric oxide synthase 1 (Rattus norvegicus, UniProt P29476). Nature of the series: Inhibition of rat recombinant nNOS expressed in baculovirus-infected Sf9 cells assessed as conversion of oxyhemoglobin to methemoglobin by UV spectrophotometer analysis.
Series [9] concerns Plasma. Description: Antioxidant activity in human plasma assessed as inhibition of Fe2+-induced lipid hydroperoxidation at 100 uM after 2 hrs by FOX assay relative to control. The class given is functional, cell-free. In outline: as §3
Series [10] can be described thus: Antioxidant activity assessed as NADH oxidation-induced superoxide radical scavenging activity at 100 uM after 20 mins relative to control. The class given is functional. In a few lines: as §2
Series [11] relates to Radical scavenging activity. Description: Antioxidant activity assessed as DPPH free radical scavenging activity after 10 mins. The class given is functional. In outline: as §1
The test system of series [12] is Plasma. Description: Antioxidant activity in human plasma assessed as inhibition of Fe2+-induced lipid hydroperoxidation at 25 uM after 2 hrs by FOX assay relative to control. In kind it is functional, cell-free.

As a reminder, the inhibition is the drop in the measured response relative to a control, in per cent. As usually defined, the IC50 is the midpoint of a concentration-inhibition curve. A word on the Ki: it is the dissociation constant of the complex between target and ligand, obtained from inhibition or displacement.

Nitric oxide synthase 1, sequence (P29476 whole entry): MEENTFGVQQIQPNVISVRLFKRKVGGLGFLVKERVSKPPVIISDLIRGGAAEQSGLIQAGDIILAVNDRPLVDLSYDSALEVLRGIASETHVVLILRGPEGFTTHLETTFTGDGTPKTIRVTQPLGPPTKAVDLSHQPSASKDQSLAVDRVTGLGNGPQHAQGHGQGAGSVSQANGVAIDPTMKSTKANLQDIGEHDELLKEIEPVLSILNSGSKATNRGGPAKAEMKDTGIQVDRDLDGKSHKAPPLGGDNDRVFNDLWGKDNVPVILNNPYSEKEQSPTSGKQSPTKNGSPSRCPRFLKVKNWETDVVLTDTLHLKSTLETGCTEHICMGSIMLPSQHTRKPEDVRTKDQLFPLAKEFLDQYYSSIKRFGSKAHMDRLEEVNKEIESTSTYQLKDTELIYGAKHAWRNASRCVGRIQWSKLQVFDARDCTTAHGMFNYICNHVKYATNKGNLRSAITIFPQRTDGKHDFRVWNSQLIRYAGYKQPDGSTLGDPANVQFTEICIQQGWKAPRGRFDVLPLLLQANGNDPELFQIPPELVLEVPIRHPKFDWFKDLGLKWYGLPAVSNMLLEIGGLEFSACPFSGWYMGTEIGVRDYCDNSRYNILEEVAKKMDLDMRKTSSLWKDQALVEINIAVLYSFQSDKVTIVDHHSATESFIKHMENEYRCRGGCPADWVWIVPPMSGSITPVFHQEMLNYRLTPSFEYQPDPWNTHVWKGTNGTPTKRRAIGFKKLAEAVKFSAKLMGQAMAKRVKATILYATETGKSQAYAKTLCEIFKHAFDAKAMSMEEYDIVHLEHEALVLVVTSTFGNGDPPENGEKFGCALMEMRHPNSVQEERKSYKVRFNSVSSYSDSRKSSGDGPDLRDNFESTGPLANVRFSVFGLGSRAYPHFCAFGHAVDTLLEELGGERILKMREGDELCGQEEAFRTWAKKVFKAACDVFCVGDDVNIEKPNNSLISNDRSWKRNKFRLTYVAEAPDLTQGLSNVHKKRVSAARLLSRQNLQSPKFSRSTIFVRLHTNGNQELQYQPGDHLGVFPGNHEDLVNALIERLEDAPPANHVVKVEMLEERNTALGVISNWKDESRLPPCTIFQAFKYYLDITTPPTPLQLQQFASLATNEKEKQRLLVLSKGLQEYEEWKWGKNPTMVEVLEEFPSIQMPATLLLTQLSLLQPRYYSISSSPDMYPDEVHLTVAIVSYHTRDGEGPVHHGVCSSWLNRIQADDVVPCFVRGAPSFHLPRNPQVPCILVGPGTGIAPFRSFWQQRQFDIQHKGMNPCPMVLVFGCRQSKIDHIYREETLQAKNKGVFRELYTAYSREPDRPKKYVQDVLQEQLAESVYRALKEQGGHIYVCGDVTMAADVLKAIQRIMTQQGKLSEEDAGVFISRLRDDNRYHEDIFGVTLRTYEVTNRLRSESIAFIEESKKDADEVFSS

Take `Cc1cn(CC(=O)c2ccc([N+](=O)[O-])cc2)cn1`: in the series with CYP450, the inhibition at 500 µM worked out at 13%. In addition, the Activity is 17% in series [1]; 20% in series [3]; 23% in series [5]; 12% in series [6]; 41% in [7]; “Dose-dependent effect” in series [8]. Further, the Activity in series [10] was 56%; in series [11] it was “Dose-dependent effect”. Also, the results for the IC50 (in the series with Plasma [2]; in series [8]; in series [11]) were 10 µM, 66 µM and > 500 µM, respectively. Also, the inhibition came out at 65% in the series on Plasma [4], 69% in the series with Plasma [9] and 53% with Plasma [12]. Further, the Ki was > 2 mM on Nitric oxide synthase 3 and 85 µM on Nitric oxide synthase 1.
